SMILES strings stand for the structures. Calls of active or inactive are those of the source. No cut-off for these calls is given here.

As usually defined, the LD50 is the dose expected to kill half of the subjects tested. The low end stands for greater toxicity, the high end for lower toxicity. In general, inhibition in vivo refers to the change of the read-out against control, counted positive when it falls.

The first data set deals with Canis familiaris. The data set is described as follows: Toxicity in dog at 150 mg/kg. It is filed as organism-based, Canis lupus familiaris. To be noted: in vivo. The arrangement: dose 150 mg/kg.
For `CC(CN)c1ccc(N2CCCCC2)cc1.Cl` (stereo unspecified), the Activity entry was “Toxic”.

System in another data set: not listed separately
The data set is described as follows: Toxicity in po dosed mouse. The class given is organism-based. The note with it: in vivo.
As for `CC(C)(O)c1ccc(N2CCCCC2)cc1`, the LD50 is 600 mg/kg.

`O=C(O)Cc1ccc(N2CCCCC2)cc1` gave an LD50 of 800 mg/kg.

In turn, `O=C(NCCc1ccc(N2CCCCC2)cc1)C(F)(F)F` yielded an LD50 of 1600 mg/kg.

Regarding `CC(CN)c1ccc(N2CCCCC2)c(Cl)c1.Cl` (stereo unspecified), the LD50 was 600 mg/kg.

For the compound `NCC(C(=O)O)c1ccc(N2CCCCC2)cc1` (stereo unspecified), the LD50 is > 1600 mg/kg.

In the case of `OCCc1ccc(N2CCCCC2)cc1`, the LD50 came out at 1200 mg/kg.

`NCCCCc1ccc(N2CCCCC2)c(Cl)c1.O=C(O)CCC(=O)O` returned a 50% lethal dose (LD50) of 1600 mg/kg.

On to `CC(CO)c1ccc(N2CCCCC2)cc1` (stereo unspecified), for which the LD50 came out at 1600 mg/kg.

`CC(CNC(=O)C(F)(F)F)c1ccc(N2CCCCC2)cc1` (stereo unspecified) displayed an LD50 of 600 mg/kg.

Regarding `Cl.NCCc1ccc(N2CCCCC2)cc1`, the LD50 was 1200 mg/kg.

In turn, `Cl.[2H]C([2H])(N)C(C)c1ccc(N2CCCCC2)cc1` (stereo unspecified) had an LD50 of 600 mg/kg.

Regarding `CC(N)Cc1ccc(N2CCCCC2)cc1.O=C(O)CCC(=O)O` (stereo unspecified), the LD50 is 600 mg/kg.

On to `CC(C(=O)O)c1ccc(N2CCCCC2)cc1` (stereo unspecified), for which the LD50 turned out to be 800 mg/kg.

As to `O=C(O)Cc1ccc(N2CCCCC2)c(Cl)c1`, the 50% lethal dose (LD50) came to 800 mg/kg.

In turn, `NCCCCCCc1ccc(N2CCCCC2)cc1.O=C(O)CCC(=O)O` returned an LD50 of 1200 mg/kg.

`CC(C)(CN)c1ccc(N2CCCCC2)cc1.O=C(O)CCC(=O)O` yielded an LD50 of 400 mg/kg.

As to `Cl.NCCc1cccc(N2CCCCC2)c1`, the 50% lethal dose (LD50) was determined as 600 mg/kg.

Turning to `CC(CN(C)C)c1ccc(N2CCCCC2)cc1.Cl` (stereo unspecified), the median lethal dose (LD50) was found to be 600 mg/kg.

For the compound `NCCc1ccc(N2CCCCC2)cc1.O=C(O)O`, the LD50 was 800 mg/kg.

As to `O=C(Cc1ccc(N2CCCCC2)cc1)NCCc1ccc(N2CCCCC2)cc1`, the 50% lethal dose (LD50) was 1600 mg/kg.

Compound `CC(CN)c1ccc(N2CCCCC2)cc1.Cl` (stereo unspecified) showed an LD50 of 600 mg/kg.

Turning to `c1cc(N2CCCCC2)ccc1CCN1CCCCC1`, the LD50 stood at 400 mg/kg.

As for `CN(CCc1ccc(N2CCCCC2)cc1)C(=O)C(F)(F)F.Cl`, the LD50 turned out to be 1600 mg/kg.

In the case of `NCCCCc1ccc(N2CCCCC2)cc1.O=C(O)O`, the LD50 came to 600 mg/kg.

`CC(C)c1ccc(N2CCCCC2)cc1.Cl`: the LD50 was 1200 mg/kg.

Take `CNCCc1ccc(N2CCCCC2)cc1.O=C(O)CCC(=O)O`: the LD50 was 600 mg/kg.

As for `Cl.NCCc1ccc(N2CCCCC2)c(Cl)c1`, the LD50 stood at 800 mg/kg.

As to `CC(CN)c1cccc(N2CCCCC2)c1` (stereo unspecified), the LD50 was determined as 600 mg/kg.

Regarding `CC(C(=O)O)c1ccc(N2CCCCC2)c(Cl)c1` (stereo unspecified), the LD50 was 1200 mg/kg.

A further data set has as its system Rattus norvegicus. The data set is described as follows: Antiinflammatory activity in Wistar rat assessed as inhibition of carrageenan-induced paw swelling at 100 mg/kg, po administered 0.5 to 3 hrs prior to carrageenan challenge measured after 2.5 hrs by plethysmographic analysis relative to control. It is filed as functional.
Conditions: not given
Summed up:
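Groups of four female Wistar rats (140–170 g) were dosed orally twice (2 × 50 or 2 × 100 mg/kg), at 3 and 0.5 h before plantar injection of 0.1 mL 1% carrageenan in 0.9% saline into the right hind foot. Right minus left foot volume was read by mercury-displacement plethysmograph at 2.5 h. Mean group swelling was expressed as % inhibition versus ten concurrent saline-dosed controls; significance p < 0.02.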
(In general: In the carrageenan paw model, swelling and tenderness develop within hours.)
Take `Cl.NCCc1ccc(N2CCCCC2)c(Cl)c1`: the inhibition in vivo at 100 mg/kg came to 58%.

In another data set the test system is Rattus norvegicus. The data set is described as follows: Antiinflammatory activity in Wistar rat assessed as inhibition of carrageenan-induced paw swelling at 2 x 100 mg/kg, po administered 0.5 to 3 hrs prior to carrageenan challenge measured after 2.5 hrs by plethysmographic analysis relative to control. It is filed as functional.
Conditions: not given
In short, it runs like this:
(§1)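 Female Wistar rats (in-house bred, 140–170 g; groups of four) were dosed orally twice, 3 and 0.5 h before a plantar injection of 0.1 mL 1% carrageenan in 0.9% saline into the right hind foot. Both feet were measured by mercury-displacement plethysmography 2.5 h later, and the right-minus-left difference was taken. Group mean % inhibition was calculated against ten concurrent saline-dosed controls, with significance at p < 0.02.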
With `NCCc1ccc(N2CCCCC2)cc1.O=C(O)O`, the “inhibition (INH)” value turned out to be 54%.

The same data set, now with this note: Rattus norvegicus, Wistar.
With `O=C(O)Cc1ccc(N2CCCCC2)cc1`, the inhibition in vivo at 100 mg/kg amounted to 51%.

Regarding `O=C(NCCc1ccc(N2CCCCC2)cc1)C(F)(F)F`, the inhibition in vivo at 100 mg/kg was 60%.

Turning to `NCC(C(=O)O)c1ccc(N2CCCCC2)cc1` (stereo unspecified), the inhibition in vivo at 100 mg/kg is 40%.

For `OCCc1ccc(N2CCCCC2)cc1`, the inhibition in vivo at 100 mg/kg was found to be 51%.

With `NCCCCc1ccc(N2CCCCC2)c(Cl)c1.O=C(O)CCC(=O)O`, the inhibition in vivo at 100 mg/kg turned out to be 71%.

Regarding `CC(CO)c1ccc(N2CCCCC2)cc1` (stereo unspecified), the inhibition in vivo at 100 mg/kg was determined as 71%.

For `O=C(O)Cc1ccc(N2CCCCC2)c(Cl)c1`, the inhibition in vivo at 100 mg/kg was found to be 43%.

`NCCCCCCc1ccc(N2CCCCC2)cc1.O=C(O)CCC(=O)O`: the inhibition in vivo at 100 mg/kg turned out to be 57%.

Regarding `CC(CN(C)C)c1ccc(N2CCCCC2)cc1.Cl` (stereo unspecified), the inhibition in vivo at 100 mg/kg is 70%.

Consider `O=C(Cc1ccc(N2CCCCC2)cc1)NCCc1ccc(N2CCCCC2)cc1`, for which the inhibition in vivo at 100 mg/kg was 22%.

Regarding `CN(CCc1ccc(N2CCCCC2)cc1)C(=O)C(F)(F)F.Cl`, the inhibition in vivo at 100 mg/kg came to 38%.

In the case of `NCCCCc1ccc(N2CCCCC2)cc1.O=C(O)O`, the inhibition in vivo at 100 mg/kg worked out at 54%.

In the case of `CCCCC1C(=O)N(c2ccccc2)N(c2ccccc2)C1=O` [PHENYLBUTAZONE], the inhibition in vivo at 100 mg/kg came out at 50%.

Consider `CC(C(=O)O)c1ccc(N2CCCCC2)c(Cl)c1` (stereo unspecified), for which the inhibition in vivo at 100 mg/kg stood at 53%.

Still in this data set, the particulars now being: Rattus norvegicus, Wistar, po.
Consider `Cl.NCCc1ccc(N2CCCCC2)cc1`, for which the inhibition in vivo at 100 mg/kg amounted to 55%.

The data set is the same for the next values; noted with them: at 100 mg/kg.
Consider `CC(CN)c1cccc(N2CCCCC2)c1` (stereo unspecified), for which the inhibition entry is “inactive”.

The test system of another data set is Rattus norvegicus. The data set is described as follows: Antiinflammatory activity in Wistar rat assessed as inhibition of carrageenan-induced paw swelling at 2 x 50 mg/kg, po administered 0.5 to 3 hrs prior to carrageenan challenge measured after 2.5 hrs by plethysmographic analysis relative to control. It is filed as functional.
Conditions: not given
In short, it runs like this:
as §1
For `CC(CN)c1ccc(N2CCCCC2)c(Cl)c1.Cl` (stereo unspecified), the inhibition in vivo at 50 mg/kg was determined as 39%.

For `CC(CNC(=O)C(F)(F)F)c1ccc(N2CCCCC2)cc1` (stereo unspecified), the inhibition in vivo at 50 mg/kg came out at 32%.

For the compound `Cl.[2H]C([2H])(N)C(C)c1ccc(N2CCCCC2)cc1` (stereo unspecified), the inhibition in vivo at 50 mg/kg worked out at 47%.

As to `CC(N)Cc1ccc(N2CCCCC2)cc1.O=C(O)CCC(=O)O` (stereo unspecified), the inhibition in vivo at 50 mg/kg was 33%.

`CC(C(=O)O)c1ccc(N2CCCCC2)cc1` (stereo unspecified): the inhibition in vivo at 50 mg/kg came to 68%.

With `CC(C)(CN)c1ccc(N2CCCCC2)cc1.O=C(O)CCC(=O)O`, the inhibition in vivo at 50 mg/kg was found to be 34%.

For `Cl.NCCc1cccc(N2CCCCC2)c1`, the inhibition in vivo at 50 mg/kg turned out to be 39%.

For `CC(CN)c1ccc(N2CCCCC2)cc1.Cl` (stereo unspecified), the inhibition in vivo at 50 mg/kg was found to be 57%.

Take `c1cc(N2CCCCC2)ccc1CCN1CCCCC1`: the inhibition in vivo at 50 mg/kg was determined as 46%.

With `C[C@]12CCC(=O)C=C1CC[C@@H]1[C@@H]2[C@@H](O)C[C@@]2(C)[C@H]1CC[C@]2(O)C(=O)CO` [HYDROCORTISONE], the inhibition in vivo at 50 mg/kg was 35%.

Consider `CC(C)c1ccc(N2CCCCC2)cc1.Cl`, for which the inhibition in vivo at 50 mg/kg was determined as 30%.

Consider `CNCCc1ccc(N2CCCCC2)cc1.O=C(O)CCC(=O)O`, for which the inhibition in vivo at 50 mg/kg is 33%.

Staying with this data set, now noted: at 50 mg/kg.
Take `CC(C)(O)c1ccc(N2CCCCC2)cc1`: the inhibition result is “inactive”.

(Values after ChEMBL document CHEMBL3243965, “Potential antiinflammatory compounds. 1. Antiinflammatory phenylpiperidine derivatives” (J Med Chem, 1979).)
